Assay results published in publication PMC3272422 (Molecular cancer therapeutics, 2011).
Read-outs that look alike come from different tables or passages of the source.

How the values were obtained:
MDA-MB-468 cells = assay: Toxicity in MDA-MB-468 cells, MTT assay; assay type: cell-based
BT474 cells = assay: CB1954 toxicity in BT474 cells; assay type: cell-based; settings: Homo sapiens
K562 cells = assay: 96 hour toxicity, XTT assay; assay type: cell-based; settings: read-out: 96 hour Toxicity in Cells IC50, K562
[1] = tested on: NFκB transcriptional activity in MDA-MB-468 cells; assay: NFκB dual luciferase reporter assay; assay type: cell-based
Procedure, shortened: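 MDA-MB-468 cells (7×10^5 per 6 cm plate, 24 h attachment) were transfected with 1 µg/plate Cignal NFκB reporter (6× NFκB element-driven firefly, CMV-Renilla) using Oligofectamine in opti-MEM for 5 h at 37 °C. They were then re-fed with RPMI/10% FCS and reseeded into 96-well plates. Cells were pretreated for 1 h with 100 µM NRH and/or 20 ng/mL TNFα, then given test compound (DMSO ≤0.5% final) for 18 h. Passive lysis, dual-luciferase read-out.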

[2] = tested on: NFκB in Renal Carcinoma cells; settings: cited from earlier work
Recombinant human NQO2 = biological target: T1, Recombinant human NQO2 (Homo sapiens, UniProt P16083); assay: Inhibition of recombinant NQO2 enzymatic activity; assay type: biochemical; settings: for IC50: 200 μM NRH, DCPIP; for ΔGexp, experimentally determined binding affinity: derived from IC50 by the Cheng-Prusoff equation
T1 sequence (P16083 1-231): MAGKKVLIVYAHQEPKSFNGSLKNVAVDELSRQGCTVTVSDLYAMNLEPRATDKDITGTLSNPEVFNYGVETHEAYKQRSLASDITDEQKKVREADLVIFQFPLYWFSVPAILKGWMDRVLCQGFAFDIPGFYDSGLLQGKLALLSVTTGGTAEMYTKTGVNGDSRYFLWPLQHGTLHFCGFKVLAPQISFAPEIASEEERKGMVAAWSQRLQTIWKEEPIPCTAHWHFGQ

Recombinant human NQO1 = settings: previously reported; cited from earlier work
[3] = Homo sapiens, MDA-MB-468, read-out: 3hr toxicity (IC50) Inhibitor alone
[4] = IC50 + BSA, presence of 2 μM BSA
[5] = read-out: IC50 + BSA, presence of 2 μM BSA
[6] = read-out: IC50 – BSA, absence of BSA
[7] = read-out: 96 hour Toxicity in Cells IC50, MDA-MB-468, 96 hour exposure

Row | Compound | IC50 (K562 cells; Homo sapiens, K562, 96 h) [µM] | ΔGexp, experimentally determined binding affinity (Recombinant human NQO2) [kcal/mol] | IC50 (Recombinant human NQO2; [5]) [µM] | IC50 (Recombinant human NQO2; [6]) [µM] | IC50 (K562 cells; 96 hour exposure) [µM] | IC50 (MDA-MB-468 cells; [7]) [µM] | other results
1 | NC(=O)c1cc(N2CC2)c([N+](=O)[O-])cc1[N+](=O)[O-] [CB1954, 5-(-aziridin-1-yl)-2,4-dinitrobenzamide, reference compound] | – | – | – | – | – | – | proliferation of MDA-MB-468 cells (MDA-MB-468 cells; 100μM CB1954 plus 100μM NRH, 3 hours): about 25%; IC50 (MDA-MB-468 cells; Homo sapiens, MDA-MB-468, 3 h, read-out: IC50 of CB1954 alone): > 1000 µM; IC50 (BT474 cells; BT-474, read-out: IC50 of CB1954, absence of NRH): > 1000 µM; IC50 (BT474 cells; BT-474, read-out: IC50 of CB1954, presence of 100μM NRH): 1000 µM
2 | Cc1ccc(NC(=O)c2ccc(CN3CCN(C)CC3)cc2)cc1Nc1nccc(-c2cccnc2)n1 [Imatinib, reference compound] | 0.68 ± 0.51 | – | – | – | – | – | –
3 | NC(=O)C1=CN([C@@H]2O[C@H](CO)[C@@H](O)[C@H]2O)C=CC1 [NRH, N-ribosyl nicotinamide, reference compound] | – | – | – | – | – | – | toxicity of NRH itself (MDA-MB-468 cells; 1μM to 1mM NRH): no toxicity; NFκB activity (luciferase) ([1]; 100μM NRH, without TNFα): stimulates NFκB activity
4 | Nc1c2ccccc2nc2ccccc12 [NSC13000, 9-aminoacridine] | 1 ± 1.4 | – | – | – | – | – | IC50 (MDA-MB-468 cells; [3]): 23 ± 5.1 µM; NFκB transcriptional (luciferase) activity ([1]; 0.1μM NSC13000, cells with or without 100μM NRH): reduces the luciferase activity; basal and induced activity of NFκB [2]: effectively suppressed
5 | CCN(CC)CCCC(C)Nc1c2ccc(Cl)cc2nc2ccc(OC)cc12 (stereo not drawn) [NSC14229, Quinacrine] | 4 ± 3.6 | -9.197 | – | – | – | – | IC50 (Recombinant human NQO2; [4]): 8.5 ± 1.6 µM; IC50 (Recombinant human NQO2; IC50 – BSA, absence of BSA): 0.2 ± 0.05 µM; basal and induced activity of NFκB [2]: effectively suppressed
6 | Cc1c2ccncc2c(C)c2c1[nH]c1ccccc12 [NSC71795] | – | -10.07 | 0.24 ± 0.09 | 0.05 ± 0.01 | 0.73 ± 0.6 | 0.27 ± 0.2 | –
7 | Cc1c2cnccc2c(C)c2c1c1ccccc1n2CCNCc1ccccc1 [NSC164016] | – | -10.74 | 3 ± 1.21 | 0.02 ± 0.01 | 0.7 ± 0.29 | 0.43 ± 0.24 | –
8 | N=C(N)c1ccc(-c2ccc(-c3ccc(C(=N)N)cc3)o2)cc1 [NSC305831] | 27 ± 35 | -8.513 | – | – | – | – | IC50 (Recombinant human NQO2; [4]): 2.8 ± 0.61 µM; IC50 (MDA-MB-468 cells; [3]): 114 ± 52 µM
9 | Cc1c(-c2ccc(C(=N)N)cc2)oc(-c2ccc(C(=N)N)cc2)c1C [NSC305836] | – | -10.07 | 0.2 ± 0.09 | 0.05 ± 0.01 | 5.5 ± 3.6 | 3.9 ± 2.5 | –
10 | Nc1cc2c(cc1[N+](=O)[O-])[nH]c1c(-c3ccccc3)nccc12 [NSC620318] | – | -9.197 | 4.1 ± 1.05 | 0.2 ± 0.01 | 35 ± 33 | 22 ± 9.1 | –
11 | O=C1c2c(c3c4ccccc4[nH]c3c3[nH]c4ccccc4c23)C(=O)N1Cc1ccccc1 [NSC628440] | – | -8.485 | 9.8 ± 0.92 | 0.66 ± 0.08 | 0.75 ± 0.76 | 4 ± 0.021 | inhibition of NQO1 (Recombinant human NQO1): relatively weak inhibitor
12 | Oc1ccc(/C=C/c2cc(O)cc(O)c2)cc1 [Resveratrol, reference compound] | 72 ± 5.1 | – | – | – | – | – | IC50 (MDA-MB-468 cells; [3]): > 100 µM
